In the library only some 3.9% were active in any assay of this set; here they are far more common.
CRFBP-R2 agonist: agonists of CRF-BP/CRF-R2 complex, primary screen, cell-based, HEK293, calcium dye fluorescence, uHTS | CRF-binding protein / CRF receptor 2 complex (human) | calcium dye fluorescence (FLIPR); percent of saturating CRF peptide response | activation, % at 13.2 µM | actives 0.46% (n = 350,000) | AID 588473, 2011;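 active means activation of at least 50%, plus an integration ratio under a set limit after plate pattern correction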
ANO1 activ: TMEM16A chloride channel activators or potentiators, primary screen, cell-based, HTS. HEK293 TMEM16A/YFP-H148Q/I152L, iodide quench fluorescence; stronger effect = lower value. B-score at 10 µM. Anoctamin-1 (Mus musculus), Q8BHY3. AID 623877, 2012. actives 0.3% (n = 340,000);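 active means fluorescence-ratio B-score plate-corrected deviation score at least 3 library SD below zero, with starting fluorescence score within 5 deviations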;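 further: channel opened by trigger with iodide after compound preincubation; score built on the fluorescence ratio of max minus min over baseline; more negative score means more quench and so TMEM16A activation or potentiation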
TAAR1 antag: human TAAR1 antagonists, primary screen, Fluo-8 calcium fluorescence, CHO RD-HGA16 cells. inhibition, % at 3 µM. antagonist. actives 1.5% (n = 360,000);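 active means inhibition above a per-plate cutoff, the mean inhibition of test compounds on that plate plus 3 SD, cut at about 49% in these data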
Target sequence (Q96RJ0 whole entry, looked up): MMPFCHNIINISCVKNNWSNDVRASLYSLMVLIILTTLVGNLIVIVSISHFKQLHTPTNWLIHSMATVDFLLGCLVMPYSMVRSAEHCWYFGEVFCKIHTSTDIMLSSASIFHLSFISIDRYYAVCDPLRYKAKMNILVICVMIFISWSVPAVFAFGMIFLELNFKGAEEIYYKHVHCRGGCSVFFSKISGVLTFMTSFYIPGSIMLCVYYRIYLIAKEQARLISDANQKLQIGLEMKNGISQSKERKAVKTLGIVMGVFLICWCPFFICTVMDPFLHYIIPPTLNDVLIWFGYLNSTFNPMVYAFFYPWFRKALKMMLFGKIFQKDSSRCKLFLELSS
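Test system: RD-HGA16 CHO cells with stable hTAAR1 and Gα16 / Probe or stimulus: EC80 β-phenethylamine stimulus / Times: seeding 17-24 h prior, 75-min 37 °C, 30-min RT dye loading / Detection: Fluo-8 calcium-sensitive fluorescence / Read-out basis: % inhibition scaled between DMSO and EC80 PEA controls / Repeats: singlicate, one well per test compound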
CRFBP-R2 block: antagonists of CRF-BP/CRF-R2 complex, primary screen, cell-based, HEK293, calcium dye fluorescence, uHTS. CRF-induced calcium fluorescence. actives 0.59% (n = 350,000). AID 588475, 2011. inhibition, % at 11.8 µM;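 active means inhibition of the ligand-induced calcium signal above about 50% at the single tested concentration, limit read from the data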
TMEM16A inh: TMEM16A chloride channel inhibitors, primary screen, cell-based, HTS; Anoctamin-1 (Mus musculus), Q8BHY3; HEK293 TMEM16A/YFP iodide influx fluorescence, ionomycin; normalized B-score (activity score, 25-100; higher = stronger inhibition) at 10 µM; actives 1.2% (n = 310,000); AID 588511, 2011;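 active means ratio plate-corrected score three or more library SD toward inhibition, starting fluorescence score within five deviations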;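 further: score derived from kinetic fluorescence span divided by baseline fluorescence per well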
TAAR1 ag: human TAAR1 agonists, primary screen, Fluo-8 calcium fluorescence, CHO RD-HGA16 cells | Trace amine-associated receptor 1 (Homo sapiens), Q96RJ0 | vehicle wells 0%, saturating PEA agonist 100% | activation, % at 3 µM | actives 0.99% (n = 360,000) | AID 624467, 2012;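 active means activation above the mean activation of all test compounds in the run plus 3 SD, cut at about 38% in these data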
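Signal – calcium-sensitive Fluo-8 signal, excitation 470-495, emission 515-575 nm · System – RD-HGA16 (CHO) cells co-expressing Gα16 and hTAAR1 · Incubation – 17-24 h seeding, 75 min 37 °C dye, 30 min RT · Compound dosing – 3 µM single concentration · Repeats – no replicates (n 1)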
nonsel antag count: nonselective antagonists in TAAR1 counter-screen cells, counter-screen for hTAAR1 antagonist project, cell-based, fluorescence, calcium. shares compounds with TAAR1 antag. counterscreen cell line, antagonist mode. inhibition, % at 3 µM. actives 77% (n = 2,400). AID 651780, 2012; in the data active means inhibition above about 22%;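 further: CHO-Ga16 host cells stimulated with ATP at an EC80 level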
TAAR1 ant conf: human TAAR1 antagonists, retest of hits, confirmation, cell-based, fluorescence | actives 40% (n = 2,400) | shares compounds with TAAR1 antag | inhibition, % at 3 µM | AID 651785, 2012 | TAAR1-expressing cells, fluorescence antagonist read-out; in the data active means inhibition above about 49%;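 further: CHO-Ga16 host cells challenged with agonist PEA near its EC80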
Ga16 nonsel ag: calcium activation in Ga16-expressing cells, counter-screen for TAAR1 antagonist project, cell-based, fluorescence; shares compounds with TAAR1 antag; AID 651953, 2012; activation, % at 3 µM; actives 18% (n = 2,400); agonist counterscreen; in the data active means activation above about 12%
TAAR1 ag count: TAAR1 activation by candidate antagonists – cell-based, fluorescence, counter-screen for TAAR1 antagonist project. shares compounds with TAAR1 antag. hTAAR1 cell line, agonist mode. activation, % at 3 µM. actives 2% (n = 2,400). AID 651955, 2012; in the data active means activation above about 37%;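 further: CHO cells stably expressing TAAR1 with calcium dye readout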
Of the large screens only hits and unclear results are named; the others gave an inactive call (follow-up assays come after a bar, where shown); ! = not confirmed by another sample.

CCCCN(CC)CCNC(=O)c1nn(-c2ccc(OC)cc2)c(=O)c2c1c1ccccc1n2C	none
N#C/C(=C(/O)c1ccc([N+](=O)[O-])o1)c1nc2ccccc2[nH]1	none
O=C(Nc1cccc(C(=O)Nc2ccc(Br)cc2)c1)c1ccccc1	TAAR1 antag 76.2 | nonsel antag count 44.3 | TAAR1 ant conf 57.4 | Ga16 nonsel ag inactive | TAAR1 ag count inactive
CC1CCC2(CC1)NC(=O)N(NC(=O)CCc1c[nH]c3ccccc13)C2=O (stereo unspecified)	none (no result: TMEM16A inh)
COc1cc(OC)cc(C(=O)Nc2cccc(-c3ccc(N4CCOCC4)nn3)c2)c1	TAAR1 antag 55 | nonsel antag count 35 | TAAR1 ant conf inactive | Ga16 nonsel ag inactive | TAAR1 ag count inactive
O=C(Nc1nc(-c2cc(F)ccc2F)cs1)c1cccc(N2C(=O)CCC2=O)c1	TAAR1 antag 75 | nonsel antag count 48 | TAAR1 ant conf 60 | Ga16 nonsel ag 22 | TAAR1 ag count inactive
O=c1[nH][nH]c2c1C(C1CCCCC1)OC(C1CCCCC1)C2 (stereo unspecified)	none (no result: CRFBP-R2 agonist, ANO1 activ, CRFBP-R2 block, TMEM16A inh)
CCOCCn1c2ccccc2c2nc3ccccc3nc21	none
Cc1ccc(O)c(C(=O)c2cnn(C(=O)c3cccc(S(=O)(=O)N(C)C)c3)c2)c1	none (no result: TMEM16A inh)
Cc1ccc2nc(SCC(=O)N3CCN(c4ccccc4)CC3)[nH]c2c1	none
O=S(=O)(Nc1ccc(N2CCOCC2)cc1)c1c(F)cc(F)cc1Br	none
O=C(COc1ccccc1Cl)NC(=S)Nc1ccc(CN2CCOCC2)cc1	TAAR1 antag 73.4 | nonsel antag count 46.7 | TAAR1 ant conf 51.3 | Ga16 nonsel ag inactive | TAAR1 ag count inactive
CN(Cc1ccc(Cl)cc1)C(=O)CNC(=O)C12CC3CC(CC(C3)C1)C2	none (no result: TMEM16A inh)
C=CC[C@H](CC(=O)NCCO)C(=O)N[C@H](COC(=O)[C@H](CC=C)CC(=O)OC(C)(C)C)Cc1c[nH]c2ccccc12	TAAR1 antag 49.0 (no result: ANO1 activ, TMEM16A inh) | nonsel antag count inactive | TAAR1 ant conf inactive | Ga16 nonsel ag inactive | TAAR1 ag count inactive
Cc1ccc(S(=O)(=O)NCCn2cnc([N+](=O)[O-])n2)cc1	none
Cc1ccc(NC(=O)c2cc(-c3ccc(C)o3)nc3ccccc23)cc1	TAAR1 antag 57.3 | nonsel antag count 23.7 | TAAR1 ant conf inactive | Ga16 nonsel ag inactive | TAAR1 ag count inactive
CN1CCN(C(=S)NC(=O)/C=C/c2cccc3ccccc23)CC1	none
CN(C)S(=O)(=O)c1cc(C(=O)OCCn2cnc3c2c(=O)n(C)c(=O)n3C)ccc1Cl	none
COc1cccc(N2CCN(C(=O)CC(C)(C)CC3=NS(=O)(=O)c4ccccc4N3)CC2)c1	TAAR1 antag 72 | nonsel antag count 36 | TAAR1 ant conf 59 | Ga16 nonsel ag 14 | TAAR1 ag count inactive
CCOc1ccccc1N1CC(O)=C(c2nc3ccccc3s2)C1=N	TAAR1 antag 66 | nonsel antag count 26 | TAAR1 ant conf inactive | Ga16 nonsel ag 12 | TAAR1 ag count inactive
CC(C)Cc1nnc(NC(=O)CCC(=O)N2CCN(c3ccc(F)cc3)CC2)s1	none
COc1ccc(-c2cn(Cc3ccc4ccccc4c3)nn2)cc1	TAAR1 antag 106.3 | nonsel antag count 46.3 | TAAR1 ant conf 80.7 | Ga16 nonsel ag inactive | TAAR1 ag count inactive
COc1cc(-c2cc(C(=O)Nc3ccc(O)cc3)c3ccccc3n2)cc(OC)c1OC	TAAR1 antag 57.9 | nonsel antag count 26.7 | TAAR1 ant conf inactive | Ga16 nonsel ag inactive | TAAR1 ag count inactive
CCN(CC)c1ccc(/C=C2/C(=O)ON=C2C)cc1	none
O=C(CC1CC1)Nc1ccc2c(c1)[C@@H]1C[C@H](CC(=O)NC3CCCC3)O[C@@H](CO)[C@@H]1O2	TAAR1 antag 86 (no result: ANO1 activ, TMEM16A inh) | nonsel antag count inactive | TAAR1 ant conf inactive | Ga16 nonsel ag inactive | TAAR1 ag count inactive
CCn1c(C)cc(/C=C2/NC(=O)N(c3ccccc3)C2=O)c1C	none
O=C(c1nn(Cc2ccccc2)c(=O)c2ccccc12)N1CCN(C/C=C/c2ccccc2)CC1	TAAR1 antag 50 | nonsel antag count inactive | TAAR1 ant conf inactive | Ga16 nonsel ag inactive | TAAR1 ag count inactive
CCNC(=O)C1(C)CCCN1C(=O)c1ccc2c(c1)OCO2 (stereo unspecified)	none (no result: CRFBP-R2 agonist, ANO1 activ, CRFBP-R2 block, TMEM16A inh)
O=C(NCCCCc1ccccc1)c1cccc(NC(=O)C2CCCC2)c1	TAAR1 antag 64.1 (no result: ANO1 activ, TMEM16A inh) | nonsel antag count 24.9 | TAAR1 ant conf inactive | Ga16 nonsel ag inactive | TAAR1 ag count inactive
COc1ccccc1N1CCN(C(=O)c2oc3ccc(F)cc3c2C)CC1	TAAR1 antag 53.5 | nonsel antag count 26.4 | TAAR1 ant conf 50.7 | Ga16 nonsel ag inactive | TAAR1 ag count inactive
CCCCNc1c(-c2ccc(-c3cccc(Cl)c3)cc2)nc2ccccn12	TAAR1 antag 65! | nonsel antag count 31 | TAAR1 ant conf inactive | Ga16 nonsel ag 19 | TAAR1 ag count inactive
COc1ccc(-n2ncc3c(N4CCN(Cc5ccccc5)CC4)ncnc32)cc1	TAAR1 antag 59.6 | nonsel antag count 27.6 | TAAR1 ant conf 49.7 | Ga16 nonsel ag inactive | TAAR1 ag count inactive
COc1ccc(CCC(=O)Nc2ccc(S(=O)(=O)N3CCOCC3)cc2)cc1OC	none (no result: ANO1 activ, TMEM16A inh)
Cc1ccc(C)c(-c2cc(C(=O)Nc3cccnc3)c3ccccc3n2)c1	TAAR1 antag 60.7 | nonsel antag count 24.7 | TAAR1 ant conf 49.0 | Ga16 nonsel ag 13.0 | TAAR1 ag count inactive

Compound activity deposited in PubChem BioAssay by several laboratories.
